Measured values reported in ChEMBL document CHEMBL1926502, “The discovery of UK-369003, a novel PDE5 inhibitor with the potential for oral bioavailability and dose-proportional pharmacokinetics” (Bioorg Med Chem, 2012).
In brackets after ≈: the same amount, converted by molar mass.

Tests used:
Caco-2 = test: Efflux ratio of apparent permeability from apical to basolateral to basolateral to apical side of human Caco2 cells; type: ADME, cell-based
How it was run: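 Caco-2 cell monolayers; flux measured in both directions, and the efflux ratio is taken as apical→basolateral flux divided by basolateral→apical flux.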

Homo sapiens [1] = species: Homo sapiens; test: Selectivity ratio of IC50 for PDE6 to IC50 for human PDE5
How it was run: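 PDE5 was prepared from human corpus cavernosum and cone PDE6 from dog retina (anion-exchange fraction). IC50s came from concentration–response curves in a scintillation proximity assay with [3H]/unlabelled cGMP (1:3) at about 1/3 Km, so IC50 = Ki. Buffer was 20 mM Tris-HCl pH 7.4, 5 mM MgCl2, 1 mg/mL BSA; 30–60 min at 30 °C, <30% turnover. Ratio = PDE6 IC50/PDE5 IC50.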

[2] = biological target: cGMP-specific 3',5'-cyclic phosphodiesterase (Homo sapiens, UniProt O76074); test: Inhibition of human PDE5 isolated from corpus cavernosum after 30 to 60 mins by scintillation counting method
[3] = Apparent permeability from apical to basolateral side of human Caco2 cells at 25 uM; type: ADME, cell-based; details: Caco-2
[4] = Lipophilicity, log D of the compound at pH 7.4; type: physicochemical; details: buffer
[5] = Oral bioavailability in rat at 2 mg/kg; type: ADME, organism-based; details: in vivo
[6] = Aqueous solubility of the compound at pH 6.7; type: physicochemical; details: buffer
[7] = Clearance in rat at 1 mg/kg, iv; type: ADME, organism-based; set-up: dose 1 mg/kg, route intravenous; details: in vivo
[8] = Aqueous solubility of the compound in 0.2 M lactate buffer at pH 4.3; type: physicochemical
[9] = Elimination half life in human at 0.43 mg/kg, iv; type: ADME, organism-based; set-up: dose 0.43 mg/kg, route intravenous; details: in vivo, read-out: beta t1/2 (converted)
Homo sapiens [10] = test: AUC in human at 1.43 mg/kg, po; type: ADME, organism-based, Plasma; set-up: dose 1.43 mg/kg, route oral; details: in vivo
How it was run: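 Human pharmacokinetic study. The oral arm was given at 1.43 mg/kg, and a separate intravenous arm at 0.43 mg/kg. AUC (ng h/ml) was derived from the oral dosing, alongside Cmax, Tmax and oral bioavailability.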

[11] = Tmax in human at 1.43 mg/kg, po; type: ADME, organism-based; set-up: dose 1.43 mg/kg, route oral; details: in vivo
[12] = Volume of distribution in rat at 1 mg/kg, iv and 2 mg/kg, po; type: ADME, organism-based; details: in vivo
[13] = Clearance in dog at 0.5 mg/kg, iv; type: ADME, organism-based, Canis lupus familiaris; set-up: dose 0.5 mg/kg, route intravenous; details: in vivo
[14] = Volume of distribution in dog at 0.5 mg/kg, iv and 1 mg/kg, po; type: ADME, organism-based, Canis lupus familiaris; details: in vivo
[15] = Half life in human liver microsomes; type: ADME, Microsome
[16] = Volume of distribution in human at 0.43 mg/kg, iv; type: ADME, organism-based; set-up: dose 0.43 mg/kg, route intravenous; details: in vivo
Homo sapiens [17] = test: Oral bioavailability in human at 1.43 mg/kg; type: ADME, organism-based; details: in vivo
[18] = Elimination half life in dog at 0.5 mg/kg, iv and 1 mg/kg, po; type: ADME, organism-based, Canis lupus familiaris; details: in vivo, read-out: beta t1/2 (converted)
[19] = Elimination half life in rat at 1 mg/kg, iv and 2 mg/kg, po; type: ADME, organism-based; details: in vivo, read-out: beta t1/2 (converted)
[20] = Oral bioavailability in dog at 1 mg/kg; type: ADME, organism-based, Canis lupus familiaris; details: in vivo
[21] = Cmax in human at 1.43 mg/kg, po; type: ADME, organism-based; set-up: dose 1.43 mg/kg, route oral; details: in vivo

| SMILES | Ratio IC50 (Homo sapiens [1]) | IC50 [2] [nM] | further results |
| --- | --- | --- | --- |
| CCCCOc1ncc(S(=O)(=O)N2CCN(CC)CC2)cc1-c1nc2c(CC)n(CCN(C)C)nc2c(=O)[nH]1 | 171 | 1 | Ratio (Caco-2): 7; Papp A→B at 25 µM [3]: 2.8 ×10⁻⁶ cm/s; logD [4]: 3 |
| CCc1c2nc(-c3cc(S(=O)(=O)N4CCN(CC)CC4)cnc3OCCOC)[nH]c(=O)c2nn1C(C)C | 354 | 1.36 |  |
| CCOc1ncc(S(=O)(=O)N2CCN(CC)CC2)cc1-c1nc2c(CC)n(CCOC)nc2c(=O)[nH]1 |  | 1.23 | bioavailability [5]: 61%; solubility [6]: 100 mg/mL (≈ 192 mM); clearance [7]: 26.6 mL/min/kg; solubility [8]: > 14 mg/mL; half-life [9]: 156 min; AUC (Homo sapiens [10]): 95.2 ng·h/mL; Tmax [11]: 1 h; Vd [12]: 2.2 L/kg; clearance [13]: 16 mL/min/kg; Papp A→B at 25 µM [3]: 16 ×10⁻⁶ cm/s; Vd [14]: 2.8 L/kg; half-life [15]: 28 min; Vd [16]: 2.8 L/kg; F (Homo sapiens [17]): 34%; half-life [18]: 126 min; half-life [19]: 57 min; bioavailability [20]: 55%; logD [4]: 2.1; Cmax [21]: 205 ng/mL |
| CCc1c2nc(-c3cc(S(=O)(=O)N4CCN(CC)CC4)cnc3OCCOC)[nH]c(=O)c2nn1C1CCOCC1 | 241 | 1.66 |  |
| CCN1CCN(S(=O)(=O)c2cnc(OCCOC)c(-c3nc4c5n(nc4c(=O)[nH]3)CCCC5)c2)CC1 | 392 | 8.5 |  |
| CCCCOc1ncc(S(=O)(=O)N2CCN(CC)CC2)cc1-c1nc2c(CC)n(C3CCN(C)CC3)nc2c(=O)[nH]1 | 184 | 0.74 |  |
| CCCCOc1ncc(S(=O)(=O)N2CCN(CC)CC2)cc1-c1nc2c(CC)n(C3CCN(S(C)(=O)=O)CC3)nc2c(=O)[nH]1 | 100 | 0.31 |  |
| CCCn1nc2c(=O)[nH]c(-c3cc(S(=O)(=O)N4CCN(CC)CC4)cnc3OCCOC)nc2c1CC | 170 | 1.83 |  |
| CCc1c2nc(-c3cc(S(=O)(=O)N4CCN(CC)CC4)cnc3OCCOC)[nH]c(=O)c2nn1CCN1CCOCC1 | 210 | 1.27 | Ratio (Caco-2): 8; Papp A→B at 25 µM [3]: 2.8 ×10⁻⁶ cm/s; half-life [15]: 48 min; logD [4]: 1.1 |
| CCOc1ncc(S(=O)(=O)N2CCN(CC)CC2)cc1-c1nc2c(CC)n(CCN3CCOCC3)nc2c(=O)[nH]1 | 184 | 0.86 | Ratio (Caco-2): 11.2; Papp A→B at 25 µM [3]: 2.5 ×10⁻⁶ cm/s; half-life [15]: 18 min; logD [4]: 1.6 |
| CCOc1ncc(S(=O)(=O)N2CCN(CC)CC2)cc1-c1nc2c3n(nc2c(=O)[nH]1)CCCC3C (single isomer, unassigned; (+)) [listing 1 of 2 here] |  | 3.35 |  |
| CCc1c2nc(-c3cc(S(=O)(=O)N4CCN(CC)CC4)cnc3OCCOC)[nH]c(=O)c2nn1CC1CC1 | 189 | 1.01 |  |
| CCc1c2nc(-c3cc(S(=O)(=O)N4CCN(CC)CC4)cnc3OCC(C)C)[nH]c(=O)c2nn1CCOC | 204 | 0.69 | Ratio (Caco-2): 1.1; Papp A→B at 25 µM [3]: 40 ×10⁻⁶ cm/s; half-life [15]: 7 min; logD [4]: 2.9 |
| CCOc1ncc(S(=O)(=O)N2CCN(CC)CC2)cc1-c1nc2c3n(nc2c(=O)[nH]1)CCCC3 | 70 | 10.8 |  |
| CCN1CCN(S(=O)(=O)c2cnc(OCCOC)c(-c3nc4c5n(nc4c(=O)[nH]3)CCCC5C)c2)CC1 (single isomer, unassigned; (+)) [listing 1 of 2 here] | 149 |  |  |
| CCOc1ncc(S(=O)(=O)N2CCN(CC)CC2)cc1-c1nc2c3n(nc2c(=O)[nH]1)CCCC3C (single isomer, unassigned; (-)) [listing 1 of 2 here] |  | 3.7 |  |
| CCCOc1ncc(S(=O)(=O)N2CCN(CC)CC2)cc1-c1nc2c(CC)n(CCOC)nc2c(=O)[nH]1 | 51 | 0.69 |  |
| CCc1c2nc(-c3cc(S(=O)(=O)N4CCN(CC)CC4)cnc3OCC3CC3)[nH]c(=O)c2nn1CCN1CCOCC1 | 153 | 0.26 |  |

| SMILES | Ratio IC50 (Homo sapiens [1]) | IC50 [2] [nM] | further results |
| --- | --- | --- | --- |
| CCCCOc1ncc(S(=O)(=O)N2CCN(CC)CC2)cc1-c1nc2c(CC)n(C3CN(C)C3)nc2c(=O)[nH]1 | 209 | 0.78 | Ratio (Caco-2): 4; Papp A→B at 25 µM [3]: 6 ×10⁻⁶ cm/s; half-life [15]: 74 min; logD [4]: 2.8 |
| CCCOc1ncc(S(=O)(=O)N2CCN(CC)CC2)cc1-c1nc2c3n(nc2c(=O)[nH]1)CCCC3 | 55 | 2.47 |  |
| CCc1c2nc(-c3cc(S(=O)(=O)N4CCN(CC)CC4)cnc3OCCOC)[nH]c(=O)c2nn1C1CCC1 | 219 | 1.76 |  |
| CCN1CCN(S(=O)(=O)c2cnc(OCCOC)c(-c3nc4c5n(nc4c(=O)[nH]3)CCCC5C)c2)CC1 (single isomer, unassigned; (-)) [listing 1 of 2 here] | 490 |  |  |
| CCc1c2nc(-c3cc(S(=O)(=O)N4CCN(CC)CC4)cnc3OCCOC)[nH]c(=O)c2nn1CC(C)C | 331 | 1.04 | Ratio (Caco-2): 2.5; Papp A→B at 25 µM [3]: 24 ×10⁻⁶ cm/s; half-life [15]: 11 min; logD [4]: 2.8 |
| CCc1c2nc(-c3cc(S(=O)(=O)N4CCN(CC)CC4)cnc3OCc3ccccn3)[nH]c(=O)c2nn1CCOC | 309 | 0.75 |  |
| CCN1CCN(S(=O)(=O)c2cnc(OCCOC)c(-c3nc4c5n(nc4c(=O)[nH]3)CCCC5C)c2)CC1 (single isomer, unassigned; (-)) [listing 2 of 2 here] |  | 1.96 | Ratio (Caco-2): 1.5; clearance [13]: 20 mL/min/kg; Papp A→B at 25 µM [3]: 24 ×10⁻⁶ cm/s; Vd [14]: 2.6 L/kg; half-life [15]: 11.2 min; half-life [18]: 90 min; bioavailability [20]: 18%; logD [4]: 1.6 |
| CCN1CCN(S(=O)(=O)c2cnc(OCCOC)c(-c3nc4c5n(nc4c(=O)[nH]3)CCCC5C)c2)CC1 (single isomer, unassigned; (+)) [listing 2 of 2 here] |  | 2.76 |  |
| CCCOc1ccc(S(=O)(=O)N2CCN(CC)CC2)cc1-c1nc2c(CC)n(Cc3ccccn3)nc2c(=O)[nH]1 | 842 |  |  |
| CCc1c2nc(-c3cc(S(=O)(=O)N4CCN(CC)CC4)cnc3OCCOC)[nH]c(=O)c2nn1CCOC | 306 | 1.53 | Ratio (Caco-2): 4.2; Papp A→B at 25 µM [3]: 9 ×10⁻⁶ cm/s; half-life [15]: 70 min; logD [4]: 1.4 |
| CCCn1nc2c(=O)[nH]c(-c3cc(S(=O)(=O)N4CCN(C)CC4)cnc3OCCOC)nc2c1CC | 165 | 4.35 |  |
| CCOc1ncc(S(=O)(=O)N2CCN(CC)CC2)cc1-c1nc2c3n(nc2c(=O)[nH]1)CCCC3C (single isomer, unassigned; (+)) [listing 2 of 2 here] | 125 |  |  |
| CCOc1ncc(S(=O)(=O)N2CCN(CC)CC2)cc1-c1nc2c3n(nc2c(=O)[nH]1)CCCC3C (single isomer, unassigned; (-)) [listing 2 of 2 here] | 55 |  |  |
| CCOc1ncc(S(=O)(=O)N2CCN(CC)CC2)cc1-c1nc2c(CC)n(C3CNC3)nc2c(=O)[nH]1 | 28 | 15.8 |  |
| CCOc1ncc(S(=O)(=O)N2CCN(CC)CC2)cc1-c1nc2c(CC)n(C3CN(C)C3)nc2c(=O)[nH]1 | 52 | 8.2 |  |
| CCc1c2nc(-c3cc(S(=O)(=O)N4CCN(C)CC4)cnc3OCCOC)[nH]c(=O)c2nn1CC(C)C | 237 | 2.89 | Ratio (Caco-2): 2.2; Papp A→B at 25 µM [3]: 19 ×10⁻⁶ cm/s; half-life [15]: 28 min; logD [4]: 2.3 |
| CCc1c2nc(-c3cc(S(=O)(=O)N4CCN(CC)CC4)cnc3OCC(C)C)[nH]c(=O)c2nn1CCCN(C)C | 404 | 2.44 |  |
